Laboratory results: PMC9810488 (Translational and Clinical Pharmacology, 2022)
Like-named read-outs stand apart in the source and are kept apart here.

Key:
[1] = cited from earlier work
[2] = type: in vivo, human; conditions: sitagliptin 100 mg single oral dose, plasma
Summary of the method: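 Healthy Korean adults (≥19 years, BMI 18.0–30.0 kg/m2) took a single 100 mg oral tablet with 150 mL water in randomized periods, washout ≥7 days. Heparinized blood was drawn predose and 15 min–48 h postdose, centrifuged 3,000 rpm, 10 min, 4°C, and plasma stored at −70°C. Assay was LC-MS/MS, positive-ion ESI. Noncompartmental: Cmax observed, AUCinf by linear-up log-down trapezoidal rule. ABCB1 genotyped by TaqMan allelic discrimination.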

[3] = cited from earlier work; remark: listed apart in the source

Row | Sitagliptin AUCinf ([2]; ABCB1 C1236T CC+CT (n=72)) | Sitagliptin Cmax ([2]; ABCB1 C1236T CT+TT (n=81)) [ng/mL] | Sitagliptin AUCinf ([2]; ABCB1 C3435T CC (n=49)) | Sitagliptin AUCinf ([2]; ABCB1 C3435T CC+CT (n=91)) | Sitagliptin Cmax ([2]; ABCB1 C3435T CT (n=42)) [ng/mL] | Sitagliptin Cmax ([2]; ABCB1 C3435T CT+TT (n=51)) [ng/mL] | Sitagliptin AUCinf ([2]; ABCB1 C3435T TT (n=9)) | Sitagliptin AUCinf ([2]; ABCB1 G2677T/A AA (n=2)) | Sitagliptin AUCinf ([2]; ABCB1 G2677T/A AT+GA (n=37)) | Sitagliptin Cmax ([2]; ABCB1 G2677T/A AT+GA (n=37)) [ng/mL] | Sitagliptin AUCinf ([2]; ABCB1 G2677T/A AT+GT (n=44)) | Sitagliptin Cmax ([2]; ABCB1 G2677T/A AT+GT (n=44)) [ng/mL] | Sitagliptin AUCinf ([2]; ABCB1 G2677T/A GA (n=20)) | Sitagliptin AUCinf ([2]; ABCB1 G2677T/A GA+GT (n=47)) | Sitagliptin AUCinf ([2]; ABCB1 G2677T/A TT (n=9)) | SMILES | digoxin concentrations higher in 3435TT homozygous subjects than in CC and CT subjects ([1]; 34 Caucasian subjects) [%] | lower AUC for digoxin in 3435 TT genotype than in CC and CT genotypes ([1]; Japanese study, 114 subjects) [%] | relationship between C3435T SNP and digoxin concentrations ([1]; single digoxin dose) | drug eliminated as unchanged compound in the urine [3]
1 | – | – | – | – | – | – | – | – | – | – | – | – | – | – | – | C[C@H]1O[C@@H](O[C@H]2[C@@H](O)C[C@H](O[C@H]3[C@@H](O)C[C@H](O[C@H]4CC[C@@]5(C)[C@H](CC[C@@H]6[C@@H]5C[C@@H](O)[C@]5(C)[C@@H](C7=CC(=O)OC7)CC[C@]65O)C4)O[C@@H]3C)O[C@@H]2C)C[C@H](O)[C@@H]1O [digoxin] | 20 | 20 | no relationship | –
2 | 3,504.78 ± 655.77 ng*h/mL | 456.01 ± 123.74 | 3,530.20 ± 669.78 ng*h/mL | 3,484.02 ± 630.25 ng*h/mL | 454.26 ± 136.79 | 457.53 ± 130.73 | 3,528.50 ± 564.05 ng*h/mL | 3,481.41 ng*h/mL | 3,501.79 ± 714.08 ng*h/mL | 457.90 ± 98.21 | 3,475.54 ± 576.82 ng*h/mL | 457.31 ± 142.79 | 3,679.91 ± 852.18 ng*h/mL | 3,628.80 ± 723.63 ng*h/mL | 3,477.17 ± 596.14 ng*h/mL | N[C@@H](CC(=O)N1CCn2c(nnc2C(F)(F)F)C1)Cc1cc(F)c(F)cc1F [Sitagliptin] | – | – | – | over 80%
